Test results published in ChEMBL document CHEMBL5352450, “Synthesis and structure-activity relationship studies of original cyclic diadenosine derivatives as nanomolar inhibitors of NAD kinase from pathogenic bacteria” (Eur J Med Chem, 2023).
Active and inactive are the calls of the source. No cut-off for these calls is given here.

What was measured:
NAD kinase 1 = molecular target: T1, NAD kinase 1 (Listeria monocytogenes serotype 4b (strain F2365), UniProt Q721J8); experiment: Inhibition of Listeria monocytogenes NADK1 expressed in Escherichia coli assessed as inhibition constant measured every 32 secs for 32 mins by absorbance based analysis
T1 sequence (Q721J8 whole entry): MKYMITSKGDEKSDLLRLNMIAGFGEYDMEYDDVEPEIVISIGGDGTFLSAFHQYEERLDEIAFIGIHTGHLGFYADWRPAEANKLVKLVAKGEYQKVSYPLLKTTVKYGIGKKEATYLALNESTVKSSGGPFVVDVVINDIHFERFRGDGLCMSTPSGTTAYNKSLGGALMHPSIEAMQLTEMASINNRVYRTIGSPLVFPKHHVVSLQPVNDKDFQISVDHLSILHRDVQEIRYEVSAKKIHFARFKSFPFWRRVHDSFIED

Listeria monocytogenes [1] = experiment: Antibacterial activity against Listeria monocytogenes assessed as reduction in bacterial growth at 0.01 ug/ml incubated for 6 hrs by microplate reader assay; format: functional, organism-based; conditions: dose 0.01 µg/ml
Summary of the method: (§1)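 Overnight 37°C BHI cultures (S. aureus Xen36; L. monocytogenes EGDe) diluted 1:100 into BHI with compound at 0.01 µg/mL in 25% PBS/10% DMSO (S. aureus) or 25% PBS/1% DMSO (Listeria). Controls: vehicle and 10 µg/mL levofloxacin. Shaken at 200 rpm, 37°C, 6 h; growth read on plate reader as percent growth; n=6 biological replicates, one-way ANOVA.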

Staphylococcus aureus [2] = experiment: Antibacterial activity against Staphylococcus aureus assessed as bacterial growth inhibition in presence of polymyxin B by microplate reader assay; format: functional, organism-based
Summary of the method: (§2)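 Same diluted-culture BHI set-up (S. aureus Xen36 in 25% PBS/10% DMSO; L. monocytogenes EGDe in 25% PBS/1% DMSO) with each compound plus polymyxin B at 20, 40, 60 or 80 µg/mL. Incubated shaking at 200 rpm, 37°C; growth monitored by microplate reader.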

Staphylococcus aureus [3] = experiment: Antibacterial activity against Staphylococcus aureus assessed as reduction in bacterial growth at 0.01 ug/ml incubated for 6 hrs by microplate reader assay; format: functional, organism-based; conditions: dose 0.01 µg/ml
Summary of the method: as §1

Listeria monocytogenes [4] = experiment: Antibacterial activity against Listeria monocytogenes assessed as bacterial growth inhibition in presence of polymyxin B by microplate reader assay; format: functional, organism-based
Summary of the method: as §2

SMILES | Ki (NAD kinase 1) | Activity (Listeria monocytogenes [1]) | Activity (Staphylococcus aureus [2]) | Activity (Staphylococcus aureus [3]) | Activity (Listeria monocytogenes [4])
NCCC(=O)NC[C@H]1O[C@@H](n2c(C#CCN(CC(=O)O)C[C@H]3O[C@@H](n4cnc5c(N)ncnc54)[C@H](O)[C@@H]3O)nc3c(N)ncnc32)[C@H](O)[C@@H]1O | 19 µM |  |  |  | 
Nc1ncnc2c1ncn2[C@@H]1O[C@H](CN2CC#Cc3nc4c(N)ncnc4n3[C@@H]3O[C@H](CNC(=O)CCNC(=O)C2)[C@@H](O)[C@H]3O)[C@@H](O)[C@H]1O | 0.504 µM | inactive | Active | inactive | inactive
Nc1ncnc2c1ncn2[C@@H]1O[C@H](CN2CC#Cc3nc4c(N)ncnc4n3[C@@H]3O[C@H](CNS(=O)(=O)CCNC(=O)C2)[C@@H](O)[C@H]3O)[C@@H](O)[C@H]1O | 0.054 µM | inactive | Active | inactive | inactive
NCCN(CC#Cc1nc2c(N)ncnc2n1[C@@H]1O[C@H](CNC(=O)CC(=O)O)[C@@H](O)[C@H]1O)C[C@H]1O[C@@H](n2cnc3c(N)ncnc32)[C@H](O)[C@@H]1O | 53 µM |  |  |  | 
Nc1ncnc2c1ncn2[C@@H]1O[C@H](COCC#Cc2nc3c(N)ncnc3n2[C@@H]2O[C@H](CO)[C@@H](O)[C@H]2O)[C@@H](O)[C@H]1O |  | inactive |  |  | 
NCCS(=O)(=O)NC[C@H]1O[C@@H](n2c(C#CCOC[C@H]3O[C@@H](n4cnc5c(N)ncnc54)[C@H](O)[C@@H]3O)nc3c(N)ncnc32)[C@H](O)[C@@H]1O | 5.5 µM |  |  |  | 
NCCCNC(=O)NC[C@H]1O[C@@H](n2c(C#CCN(CC(=O)O)C[C@H]3O[C@@H](n4cnc5c(N)ncnc54)[C@H](O)[C@@H]3O)nc3c(N)ncnc32)[C@H](O)[C@@H]1O | 16 µM |  |  |  | 
Nc1ncnc2c1ncn2[C@@H]1O[C@H](CN2CC#Cc3nc4c(N)ncnc4n3[C@@H]3O[C@H](CNC(=O)NCCCNC(=O)C2)[C@@H](O)[C@H]3O)[C@@H](O)[C@H]1O | 0.177 µM | inactive | Active | inactive | inactive
Nc1ncnc2c1ncn2[C@@H]1O[C@H](CN2CC#Cc3nc4c(N)ncnc4n3[C@@H]3O[C@H](CNC(=O)CNC(=O)C2)[C@@H](O)[C@H]3O)[C@@H](O)[C@H]1O | 15 µM | inactive | Active | inactive | inactive
Nc1ncnc2c1ncn2[C@@H]1O[C@H](CN2CC#Cc3nc4c(N)ncnc4n3[C@@H]3O[C@H](CNC(=O)CC(=O)NCC2)[C@@H](O)[C@H]3O)[C@@H](O)[C@H]1O | 6.8 µM | inactive | Active | inactive | inactive
NCC(=O)NC[C@H]1O[C@@H](n2c(C#CCN(CC(=O)O)C[C@H]3O[C@@H](n4cnc5c(N)ncnc54)[C@H](O)[C@@H]3O)nc3c(N)ncnc32)[C@H](O)[C@@H]1O | 104 µM |  |  |  | 
Nc1ncnc2c1ncn2[C@@H]1O[C@H](CN2CC#Cc3nc4c(N)ncnc4n3[C@@H]3O[C@H](CNC(=O)NCCNC(=O)C2)[C@@H](O)[C@H]3O)[C@@H](O)[C@H]1O | 7.6 µM | inactive | Active | inactive | inactive
NCCS(=O)(=O)NC[C@H]1O[C@@H](n2c(C#CCN(CC(=O)O)C[C@H]3O[C@@H](n4cnc5c(N)ncnc54)[C@H](O)[C@@H]3O)nc3c(N)ncnc32)[C@H](O)[C@@H]1O | 91 µM |  |  |  | 
NCCNC(=O)NC[C@H]1O[C@@H](n2c(C#CCN(CC(=O)O)C[C@H]3O[C@@H](n4cnc5c(N)ncnc54)[C@H](O)[C@@H]3O)nc3c(N)ncnc32)[C@H](O)[C@@H]1O | 18 µM |  |  |  | 
C[C@H]1COc2c(N3CCN(C)CC3)c(F)cc3c(=O)c(C(=O)O)cn1c23 |  | inactive |  |  | 
